NF-kB expr up: compounds increasing NF-kB expression in human neuronal cells | NF-kB reporter expression; stronger effect = higher value | fold change at 12.5 µM | 190,000 compounds, 1.6% hits; in the data active means fold change above about 3.3
APP 5'UTR act: APP 5'UTR luciferase reporter activation. SH-SY5Y APP 5'UTR luciferase reporter, luminescence; zero percent = DMSO vehicle wells. activation, % at 2 µM. 190,000 compounds, 1% hits. AID 1276;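 active means activation above a set limit, based on mean plus 3 SD of controls, cut at about 140% in these data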
STAT1 act: increases IFN-gamma driven STAT1 reporter signal; NIH 3T3 STAT1-luciferase reporter, luminescence; 100% = IFN-gamma alone, no compound; activation (% of control), % at 5.5 µM; 200,000 compounds, 2.6% hits; AID 932;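 active means activation above the screen-wide mean activation plus 3 SD, cut at about 130% in these data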
STAT3 blocker: inhibitors of IL-6 induced STAT3 signaling; U3A cells, IL-6 STAT3-luciferase reporter, luminescence; host cell line lacks STAT1; inhibition, % at 5.5 µM; 190,000 compounds, 0.89% hits; AID 862;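 active means inhibition above the mean inhibition across all screened compounds plus 3 SD, cut at about 44% in these data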
STAT3 activator: increases IL-6 driven STAT3 reporter signal; U3A cells, IL-6 STAT3-luciferase reporter, luminescence; 100% = signal with IL-6 EC80 alone; activation (% of control), % at 5.6 µM; 190,000 compounds, 0.91% hits;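 active means activation above the screen-wide mean of compound activation plus 3 SD, cut at about 130% in these data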
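Test system: Human STAT1-deficient U3A cells with stable STAT3-luciferase reporter | Also added: Interleukin-6, 33 ng/mL | Timing: Compound pre-incubation 1 h before IL-6, then 6 h stimulation at 37 °C | Technique: Luciferase reporter luminescence | Read-out: Percent of IL-6-only median luminescence | Benchmarks: IL-6-only wells as 100% reference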
STAT1 inh: STAT1 signaling inhibition; NIH 3T3 STAT1-luciferase reporter, IFN-gamma, luminescence; inhibition, % at 5.5 µM; 200,000 compounds, 0.35% hits; AID 920;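 active means inhibition above a set limit, the mean inhibition across all tested compounds plus 3 SD, cut at about 34% in these data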
STAT1 activ conf: confirmation of STAT1 signaling activators; shares compounds with STAT1 act; NIH 3T3 STAT1-luciferase reporter, IFN-gamma potentiation, luminescence; 100% = IFN-gamma EC80 alone, no compound; activation (% of control), % at 5.7 µM; 1,200 compounds, 97% hits; AID 1262;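 active means activation above a set limit carried over from the earlier primary STAT1 screen, cut at about 140% in these data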
NFkB act: activates NF-kappaB, counter-screen to STAT1 activators; activation (% of control), % at 5.7 µM; 1,200 compounds, 43% hits; AID 1306; HEK293T NF-kB luciferase reporter, TNF-alpha stimulated, luminescence; 100% = TNF-alpha with vehicle only; shares compounds with STAT1 act;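 active means activation above the mean of solvent-only control wells plus 3 SD, set per campaign, cut at about 130% in these data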;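 further: TNF-alpha given at a submaximal dose yielding about 80% of full reporter signal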
STAT3 act 2: activates human STAT3, counter-screen to STAT1 activators | shares compounds with STAT1 act | U3A cells STAT3-luciferase reporter, IL-6, luminescence; cells lack STAT1; 100 = IL-6 alone, no compound effect | activation (% of control), % at 5.7 µM | 1,200 compounds, 46% hits;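 active means activation above the solvent-only control well mean plus 3 SD, set per plate batch, cut at about 110% in these data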;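 further: higher means more STAT3 reporter activation so hits are non-selective activators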
Of the large screens only hits and unclear results are named; the others gave an inactive call (follow-up assays come after a bar, where shown). Only some compounds are listed: those with a hit (about 4.9% of all), similar ones and a draw of the others.

Fc1ccccc1OCCSc1nnnn1-c1ccccc1	NF-kB expr up 6.65, APP 5'UTR act 161.9, STAT1 act 161.2 | STAT1 activ conf 218.9 | NFkB act inactive | STAT3 act 2 115.2
Fc1ccccc1CSc1nnc(-c2cccnc2)o1	NF-kB expr up 3.5, STAT1 act 161 | STAT1 activ conf 147 | NFkB act inactive | STAT3 act 2 inactive
CCOC(=O)c1sc(NC(=O)c2ccc(C)s2)cc1C	APP 5'UTR act 172, STAT1 act 175 | STAT1 activ conf 193 | NFkB act 138 | STAT3 act 2 inactive
COC(=O)c1c(C)[nH]c(C(=O)OCc2ccc(F)cc2)c1C	STAT1 act 152 | STAT1 activ conf 163 | NFkB act inactive | STAT3 act 2 inactive
Cc1ccnc(NC(=S)NC(=O)c2cccs2)c1	NF-kB expr up 3.7, STAT1 act 237 | STAT1 activ conf 263 | NFkB act 166 | STAT3 act 2 132
O=[N+]([O-])c1cc(/C=N/Nc2nc3ccccc3[nH]2)c(O)cc1O	none
O=C(Nc1ccc(Cl)c([N+](=O)[O-])c1)c1cnccn1	none
COc1ccc(C(=O)NCc2ccc(-c3nc4ccccc4s3)cc2)cc1	none
COCc1cc(CN2CCN(C)CC2)c(O)c2ncccc12	none
CC(=O)N=c1sc2ccccc2n1C	none
C/C(=N/NC(=O)c1ccco1)c1ccc(NC(=O)c2ccc(F)cc2)cc1	STAT1 act 155 | STAT1 activ conf inactive | NFkB act inactive | STAT3 act 2 inactive
CC(=O)c1cccc(NC(=S)NC(=O)c2cccc(C)c2)c1	NF-kB expr up 3.7, STAT1 act 157 | STAT1 activ conf 178 | NFkB act inactive | STAT3 act 2 inactive
COCCn1c(C)cc(C(=O)CSc2nc3ccccc3o2)c1C	APP 5'UTR act 177.3, STAT1 act 157.7 | STAT1 activ conf 215.5 | NFkB act inactive | STAT3 act 2 inactive
Cc1ccc(Nc2nnc(SCC(=O)Nc3cccnc3Cl)s2)cc1C	none
Cc1ccc(C2=NN(S(C)(=O)=O)C(c3ccc4c(c3)OCO4)C2)cc1 (stereo unspecified)	NF-kB expr up 10, APP 5'UTR act 139, STAT1 act 211 | STAT1 activ conf 256 | NFkB act 141 | STAT3 act 2 140
CCN(CC1CCCO1)C(=O)CCc1nnc(Cc2ccc3c(c2)OCO3)o1 (stereo unspecified)	none
COc1ccc(CNC(=O)c2ccc(C(C)C)cc2)cc1	NF-kB expr up 3.7, STAT1 act 151 | STAT1 activ conf 177 | NFkB act 144 | STAT3 act 2 128
CCC(=O)Nc1nc(C)c(-c2csc(Nc3ccccn3)n2)s1	STAT1 act 157 | STAT1 activ conf 161 | NFkB act inactive | STAT3 act 2 inactive
Cc1cc(C(=O)Nc2ccc3c(c2)OCO3)cs1	NF-kB expr up 4.5, APP 5'UTR act 178, STAT1 act 157 | STAT1 activ conf 168 | NFkB act inactive | STAT3 act 2 119
COc1ccc(N2C(=NC(C)=O)SC3CS(=O)(=O)CC32)cc1OC (stereo unspecified)	none
NC(=O)C1(N2CCCCC2)CCN(C(=S)Nc2ccc(S(N)(=O)=O)cc2)CC1	none
COc1cccc(-c2noc(-c3ccoc3C)n2)c1	STAT1 act 160 | STAT1 activ conf 192 | NFkB act 134 | STAT3 act 2 111
COc1ccc(C)cc1NC(=O)CNC(C)C(=O)Nc1cc(Cl)ccc1Cl (stereo unspecified)	none
Cc1ccccc1CC1(CO)CCCN(Cc2nc(-c3cccs3)oc2C)C1 (stereo unspecified)	none

Bioassay records (PubChem BioAssay)
